Results on 11 compounds are retold here after ChEMBL document CHEMBL2346500, “Design and synthesis of dual-action inhibitors targeting histone deacetylases and 3-hydroxy-3-methylglutaryl coenzyme A reductase for cancer treatment” (J Med Chem, 2013).

Broadly, the IC50 is the midpoint of a concentration-inhibition curve.

Assay [1] has as its system MEF. Description: Cytotoxicity against mouse MEF cells after 72 hrs by MTT assay. The format is ADME, cell-based.
Assay [2] deals with Hs68. Description: Cytotoxicity against human HS68 cells after 72 hrs by MTT assay. The format is ADME, cell-based. The conditions noted are these: Hs68, 72 h. (In general: Tetrazolium dyes change colour on reduction, which living cells bring about.)
Assay [3] has as its target Histone deacetylase (Homo sapiens) (UniProt Q13547+O15379+Q9UBN7+Q92769+Q9UQL6+Q8WUI4+Q9BY41+Q96DB2+P56524+Q9UKV0+Q969S8). The assay is described as follows: Inhibition of class 1 HDAC in human A549 cells assessed as increase in histone acetylation after 24 hrs by Western blotting analysis. The format is cell-based. The gist of the method: (§1)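 A549 cells (DMEM, 10% FBS, penicillin/streptomycin, 5% CO2) exposed to compounds at indicated doses for 24 h. Cells lysed on ice, total lysates run on SDS–PAGE and immunoblotted with antibodies to acetyl-histone H3, acetyl-tubulin and actin. Loading normalised to β-actin.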
On the technique in general: Immunoblotting shows a protein as a band on a membrane.

The target in assay [4] is Histone deacetylase 1 (Homo sapiens, UniProt Q13547). Description: Inhibition of recombinant HDAC1 (unknown origin) after 10 mins by fluorimetric analysis.
For assay [5], the system named is A549. The assay is described as follows: Selectivity index, ratio of IC50 for mouse MEF cells to IC50 for human A549 cells. The format is functional.
The test system of assay [6] is A549. Description: Selectivity index, ratio of IC50 for human HS68 cells to IC50 for human A549 cells. The format is functional.
Assay [7] addresses T1, Protein deacetylase HDAC6 (Homo sapiens) (UniProt Q9UBN7).
T1 sequence (whole entry): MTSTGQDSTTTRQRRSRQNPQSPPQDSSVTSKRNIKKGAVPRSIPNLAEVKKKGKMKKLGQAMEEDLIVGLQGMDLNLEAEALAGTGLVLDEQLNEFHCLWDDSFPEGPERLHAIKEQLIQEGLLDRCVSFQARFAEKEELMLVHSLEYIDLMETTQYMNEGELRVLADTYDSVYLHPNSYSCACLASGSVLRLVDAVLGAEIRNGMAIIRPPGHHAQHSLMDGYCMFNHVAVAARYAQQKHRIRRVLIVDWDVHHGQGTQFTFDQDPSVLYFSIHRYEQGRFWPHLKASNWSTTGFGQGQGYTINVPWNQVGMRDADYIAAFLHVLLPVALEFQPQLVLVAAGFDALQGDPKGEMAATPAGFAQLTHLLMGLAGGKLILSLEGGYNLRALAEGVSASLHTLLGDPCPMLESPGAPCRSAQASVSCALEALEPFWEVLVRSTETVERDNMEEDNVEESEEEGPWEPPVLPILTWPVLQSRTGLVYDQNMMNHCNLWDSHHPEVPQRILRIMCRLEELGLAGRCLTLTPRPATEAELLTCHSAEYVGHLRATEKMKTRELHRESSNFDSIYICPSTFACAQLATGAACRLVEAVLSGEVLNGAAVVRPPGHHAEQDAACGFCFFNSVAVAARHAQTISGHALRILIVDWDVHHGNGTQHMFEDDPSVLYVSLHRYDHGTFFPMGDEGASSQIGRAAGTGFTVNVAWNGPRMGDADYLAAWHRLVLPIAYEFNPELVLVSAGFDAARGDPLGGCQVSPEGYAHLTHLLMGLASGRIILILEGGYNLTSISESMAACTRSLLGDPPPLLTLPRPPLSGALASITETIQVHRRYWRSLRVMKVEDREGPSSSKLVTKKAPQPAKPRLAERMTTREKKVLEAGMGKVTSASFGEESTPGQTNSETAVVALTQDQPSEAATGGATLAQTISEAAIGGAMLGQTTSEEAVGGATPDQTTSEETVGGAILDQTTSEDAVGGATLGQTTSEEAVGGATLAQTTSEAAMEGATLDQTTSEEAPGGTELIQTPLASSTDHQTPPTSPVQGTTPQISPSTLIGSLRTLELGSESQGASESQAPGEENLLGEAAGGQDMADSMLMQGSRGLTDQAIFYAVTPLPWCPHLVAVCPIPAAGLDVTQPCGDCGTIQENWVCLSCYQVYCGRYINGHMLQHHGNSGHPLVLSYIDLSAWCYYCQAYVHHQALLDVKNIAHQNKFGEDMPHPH
The assay is described as follows: Inhibition of HDAC6 in human A549 cells assessed as increase in tubulin acetylation after 24 hrs by Western blotting analysis. The format is cell-based. The gist of the method:
as §1

Assay [8] addresses T2, 3-hydroxy-3-methylglutaryl-coenzyme A reductase (Homo sapiens, UniProt P04035).
T2 sequence (P04035 whole entry): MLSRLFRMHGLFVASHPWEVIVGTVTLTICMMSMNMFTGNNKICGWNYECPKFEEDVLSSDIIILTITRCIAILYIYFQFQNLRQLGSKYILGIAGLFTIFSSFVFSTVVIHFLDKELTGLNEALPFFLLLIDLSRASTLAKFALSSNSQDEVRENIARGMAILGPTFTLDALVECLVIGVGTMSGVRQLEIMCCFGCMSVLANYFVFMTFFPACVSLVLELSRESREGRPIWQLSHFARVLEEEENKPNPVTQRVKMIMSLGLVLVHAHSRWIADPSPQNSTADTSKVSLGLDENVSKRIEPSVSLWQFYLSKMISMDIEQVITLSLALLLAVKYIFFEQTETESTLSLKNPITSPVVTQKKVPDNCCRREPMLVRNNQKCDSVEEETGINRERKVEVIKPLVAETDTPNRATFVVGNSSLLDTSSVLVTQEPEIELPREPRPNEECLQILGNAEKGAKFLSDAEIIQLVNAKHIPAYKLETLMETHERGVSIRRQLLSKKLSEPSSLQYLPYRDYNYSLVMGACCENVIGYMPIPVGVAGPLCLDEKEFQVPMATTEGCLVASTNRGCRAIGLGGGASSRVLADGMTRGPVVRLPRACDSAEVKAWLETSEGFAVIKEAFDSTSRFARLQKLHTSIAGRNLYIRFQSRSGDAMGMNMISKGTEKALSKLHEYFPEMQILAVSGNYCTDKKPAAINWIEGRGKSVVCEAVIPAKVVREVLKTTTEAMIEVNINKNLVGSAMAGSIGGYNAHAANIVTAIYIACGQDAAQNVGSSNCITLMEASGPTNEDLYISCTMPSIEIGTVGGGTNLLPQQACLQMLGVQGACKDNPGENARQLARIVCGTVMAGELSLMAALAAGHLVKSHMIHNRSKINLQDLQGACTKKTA
The assay is described as follows: Inhibition of HMG-CoA reductase in human A549 cells after 5 mins by spectrophotometric analysis.

In assay [9] the target is T3, Protein deacetylase HDAC6 (Homo sapiens, UniProt Q9UBN7).
T3 sequence (Q9UBN7 whole entry): T1 sequence (whole entry)
Description: Inhibition of recombinant HDAC6 (unknown origin) after 10 mins by fluorimetric analysis.

Assay [10] concerns the target T2, 3-hydroxy-3-methylglutaryl-coenzyme A reductase. Description: Inhibition of recombinant HMG-CoA reductase (unknown origin) after 10 mins by spectrophotometric analysis.
The target of assay [11] is Histone deacetylase 2 (Homo sapiens, UniProt Q92769). The assay is described as follows: Inhibition of recombinant HDAC2 (unknown origin) after 10 mins by fluorimetric analysis.
Assay [12] has as its system A549. The assay is described as follows: Cytotoxicity against human A549 cells after 72 hrs by MTT assay. The format is functional, cell-based. The conditions noted are these: A549, 72 h.

Histone deacetylase 1, sequence (Q13547 whole entry): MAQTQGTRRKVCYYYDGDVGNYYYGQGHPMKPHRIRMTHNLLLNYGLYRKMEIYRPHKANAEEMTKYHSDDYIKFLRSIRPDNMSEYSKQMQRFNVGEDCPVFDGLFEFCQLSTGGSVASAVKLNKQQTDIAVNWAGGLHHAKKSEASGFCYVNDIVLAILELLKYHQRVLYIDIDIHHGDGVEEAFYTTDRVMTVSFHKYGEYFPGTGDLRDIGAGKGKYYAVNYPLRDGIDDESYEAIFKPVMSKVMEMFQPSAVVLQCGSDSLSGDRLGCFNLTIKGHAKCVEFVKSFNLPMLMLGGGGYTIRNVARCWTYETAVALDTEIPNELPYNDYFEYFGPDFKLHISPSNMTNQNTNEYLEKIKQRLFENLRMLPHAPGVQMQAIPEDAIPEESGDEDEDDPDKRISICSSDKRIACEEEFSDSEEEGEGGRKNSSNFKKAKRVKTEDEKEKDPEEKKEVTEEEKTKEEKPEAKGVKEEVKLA
Histone deacetylase 2, sequence (Q92769 whole entry): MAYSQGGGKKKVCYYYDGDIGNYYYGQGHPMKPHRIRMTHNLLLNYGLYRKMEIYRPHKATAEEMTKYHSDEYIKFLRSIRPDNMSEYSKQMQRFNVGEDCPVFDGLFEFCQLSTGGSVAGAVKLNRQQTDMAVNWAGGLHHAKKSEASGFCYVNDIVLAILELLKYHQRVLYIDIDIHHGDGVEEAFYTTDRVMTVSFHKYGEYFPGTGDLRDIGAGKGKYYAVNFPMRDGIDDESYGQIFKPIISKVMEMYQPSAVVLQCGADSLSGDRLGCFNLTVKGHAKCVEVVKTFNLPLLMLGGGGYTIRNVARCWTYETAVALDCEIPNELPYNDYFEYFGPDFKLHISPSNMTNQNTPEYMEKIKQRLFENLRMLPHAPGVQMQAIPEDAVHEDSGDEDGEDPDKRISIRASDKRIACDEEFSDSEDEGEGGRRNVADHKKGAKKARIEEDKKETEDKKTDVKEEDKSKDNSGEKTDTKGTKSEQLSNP

Consider `CC(C)c1c(C(=O)Nc2ccccc2)c(-c2ccccc2)c(-c2ccc(F)cc2)n1CC[C@@H](O)C[C@@H](O)CC(=O)NO`, for which the 50% inhibitory concentration (IC50) in assay [1] is over 100000 nM; in assay [2], over 100000 nM; in [4] it was 123 nM; in [8], 5700 nM; in assay [9], 86.6 nM; in assay [10] it was 12.3 nM. The inhibition result in [3] and in assay [7] was “Dose-dependent effect” each time. The “Ratio IC50” value in assay [5] and in assay [6] was over 5.7 in each case.

As to `C[C@H]1C=C2C=C[C@H](C)[C@H](CC[C@@H]3C[C@@H](O[Si](C)(C)C(C)(C)C)CC(=O)O3)[C@H]2[C@@H](OC(=O)NCc2ccc(-c3cn(CCCCCCC(=O)NO)nn3)cc2)C1`, the inhibition result in assay [3] and in assay [7] was “Dose-dependent effect” each time. The IC50 in assay [4] was determined as 125 nM; in assay [11] it was 882 nM; in assay [9], 34 nM.

As for `O=C(CCCCCCC(=O)Nc1ccccc1)NO` [VORINOSTAT], the IC50 in assay [10] is over 10000 nM.

As for `CCC(C)(C)C(=O)O[C@H]1C[C@@H](C)C=C2C=C[C@H](C)[C@H](CC[C@@H]3C[C@@H](O)CC(=O)O3)[C@H]21` [SIMVASTATIN], the IC50 in assay [1] worked out at 36700 nM; in assay [2], 26400 nM; in assay [12], 16300 nM. The “Ratio IC50” value turned out to be 2.3 in assay [5] and 1.6 in [6].

Take `CC[C@H](C)C(=O)O[C@H]1C[C@@H](C)C=C2C=C[C@H](C)[C@H](CC[C@@H]3C[C@@H](O)CC(=O)O3)[C@H]21` [LOVASTATIN]: the results for the IC50 in assay [1] and in [2] were 35000 nM and 23200 nM, respectively.

`C[C@H]1C=C2C=C[C@H](C)[C@H](CC[C@@H]3C[C@@H](O[Si](C)(C)C(C)(C)C)CC(=O)O3)[C@H]2[C@@H](OC(=O)NCCCCCCC(=O)NO)C1`: the IC50 in assay [4] is 122 nM; in [11], 658 nM; in assay [9], 140 nM.

On to `CCC(C)(C)C(=O)O[C@H]1C[C@@H](C)C=C2C=C[C@H](C)[C@H](CC[C@@H](O)C[C@@H](O)CC(=O)NO)[C@H]21`, for which the half-maximal inhibitory concentration (IC50) was over 100000 nM in assay [1]; over 100000 nM in assay [2]; 63.4 nM in [4]; 414 nM in [11]; 7900 nM in [8]; 69.5 nM in assay [9]. In addition, in assay [10], the IC50 was 13.1 nM. The inhibition entry in assay [3] and in assay [7] was “Dose-dependent effect” throughout. Further, the “Ratio IC50” value in [5] and in assay [6] was over 5 in each case.

Take `CC(C)c1nc(N(C)S(C)(=O)=O)nc(-c2ccc(F)cc2)c1/C=C/[C@@H](O)C[C@@H](O)CC(=O)NO`: the inhibition entry in assay [3] and in [7] was “Dose-dependent effect” throughout. In addition, half-maximal inhibition in [8] (IC50) was put at 14900 nM.

In assay [1], `CC(C)c1c(C(=O)Nc2ccccc2)c(-c2ccccc2)c(-c2ccc(F)cc2)n1CC[C@@H](O)C[C@@H](O)CC(=O)O` [ATORVASTATIN] registered an IC50 of 30700 nM.

As for `C[C@H]1C=C2C=C[C@H](C)[C@H](CC[C@@H]3C[C@@H](O[Si](C)(C)C(C)(C)C)CC(=O)O3)[C@H]2[C@@H](OC(=O)Nc2ccc(-c3cn(CCCCCCC(=O)NO)nn3)cc2)C1`, the inhibition entry in assay [3] and in assay [7] was “Dose-dependent effect” each time. The IC50 in assay [4] was 159 nM; in assay [11], 463 nM; in assay [9] it was 127 nM.

Take `CC[C@H](C)C(=O)O[C@H]1C[C@@H](C)C=C2C=C[C@H](C)[C@H](CC[C@@H](O)C[C@@H](O)CC(=O)NO)[C@H]21`: the IC50 is over 100000 nM in assay [1]; over 100000 nM in assay [2]; 64.8 nM in [4]; 468 nM in assay [11]; 15900 nM in assay [8]; 51 nM in [9]. For the same compound, the IC50 in assay [10] is 16.8 nM. Also, the inhibition entry in assay [3] and in assay [7] was “Dose-dependent effect” in each case. For the same compound, the “Ratio IC50” value in assay [5] and in [6] was over 5.6 throughout.
